Measured values: ChEMBL document CHEMBL1149773, “Synthesis, determination of the lipophilicity, anticancer and antimicrobial properties of some fused 1,2,4-triazole derivatives” (Eur J Med Chem, 2008)
Active and inactive are the calls of the source. The rule behind the calls is not given here.

Key:
[1] = Lipophilicity, log kw in dioxane aqueous system at pH 3.5; type: physicochemical; settings: buffer
In short: (§1)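 RP-HPLC on an octadecyl silica column (150 × 4.6 mm, 5 µm) at 22 ± 1 °C, flow 1.0 mL min⁻¹, UV detection at 254 nm. Mobile phase was methanol, acetonitrile or dioxane with water and 0.01 M phosphate buffer pH 3.5 containing 0.05 M DEA. log k_W was extrapolated to pure water by regression.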

LS180 [2] = test: Induction of DNA damage in human LS180 cells at 29.3 uM; type: functional, cell-based
In short: (§2)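 Cells were treated at 29.3 µM (10 µg mL⁻¹) and washed twice with PBS. DNA was isolated with lysis buffer plus proteinase K, or cells were lysed as agarose plugs. Samples ran on 1% agarose with propidium iodide at 120 V for 1.5 h at room temperature […]. Experiments were repeated three times. The comet assay was also run on T47D.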

LS180 [3] = test: Effect on superoxide dismutase gene expression in human LS180 cells at 29.3 uM; type: functional, cell-based
In short: (§3)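 LS180 and T47D cells were incubated at 29.3 µM (10 µg mL⁻¹). SOD gene expression was visualised by electrophoresis on 1% agarose gel against an untreated control.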

T47D [4] = test: Effect on superoxide dismutase gene expression in human T47D cells at 29.3 uM; type: functional, cell-based; in short: as §3
Vero = test: Induction of DNA damage in african green monkey Vero cells at 29.3 uM; type: cell-based; settings: chlorocebus sabaeus; in short: as §2
SiHa [5] = test: Induction of DNA damage in human SiHa cells at 29.3 uM; type: functional, cell-based; in short: as §2
T47D [6] = test: Induction of DNA damage in human T47D cells at 29.3 uM; type: functional, cell-based; in short: as §2
[7] = Lipophilicity, log kw in acetonitrile aqueous system at pH 3.5; type: physicochemical; in short: as §1
[8] = Lipophilicity, log kw in methanol aqueous system at pH 3.5; type: physicochemical; in short: as §1
[9] = Growth inhibition of human skin fibroblast at 29.3 uM; type: cell-based; settings: human skin fibroblasts, read-out: GI
In short: (§4)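 Vero, LS180, SiHa, T47D or primary HSF cells were seeded at 10^4 cells per mL and preincubated in microtiter plates. Compounds were added at 10 or 50 µg mL⁻¹ (printed µM equivalents depend on the compound) and incubated 72 h. End-point was BrdU labelling read spectrophotometrically on an ELISA reader. Growth inhibition is % versus untreated controls; triplicates.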

[10] = Growth inhibition of human skin fibroblast at 146.7 uM; type: cell-based; settings: human skin fibroblasts, read-out: GI; in short: as §4
[11] = Growth inhibition of african green monkey Vero cells at 29.3 uM; type: cell-based; settings: chlorocebus sabaeus, read-out: GI; in short: as §4
[12] = Growth inhibition of african green monkey Vero cells at 146.7 uM; type: cell-based; settings: chlorocebus sabaeus, read-out: GI; in short: as §4
[13] = Growth inhibition of human LS180 cells at 29.3 uM; type: functional; settings: read-out: GI; in short: as §4
[14] = Growth inhibition of human LS180 cells at 146.7 uM; type: functional; settings: read-out: GI; in short: as §4
SiHa [15] = test: Growth inhibition of human SiHa cells at 29.3 uM; type: functional; settings: read-out: GI; in short: as §4
SiHa [16] = test: Growth inhibition of human SiHa cells at 146.7 uM; type: functional; settings: read-out: GI; in short: as §4
T47D [17] = test: Growth inhibition of human T47D cells at 29.3 uM; type: functional; settings: read-out: GI; in short: as §4
T47D [18] = test: Growth inhibition of human T47D cells at 146.7 uM; type: functional; settings: read-out: GI; in short: as §4
[19] = Antiproliferative activity against human skin fibroblast assessed as cell viability at 1 uM by MTT assay; type: cell-based; settings: human skin fibroblasts, read-out: Activity
In short: (§5)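 Log-phase cells, kept in supplemented RPMI 1640 (HSF in DMEM/10% FBS) at 37 °C, 5% CO2, were exposed 24 h to 1, 50 or 100 µM compound from DMSO. They were washed, given 0.5 mg/mL MTT in HEPES buffer pH 7.4 for 45 min at 37 °C, and formazan was dissolved in DMSO and read at 570 nm. Values are % viability versus control from three independent measurements.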

[20] = Antiproliferative activity against human skin fibroblast assessed as cell viability at 50 uM by MTT assay; type: cell-based; settings: human skin fibroblasts, read-out: Activity
In short: (§6)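 MTT viability assay on primary human skin fibroblasts grown in DMEM with 10% FBS and penicillin/streptomycin. Compounds were dissolved in DMSO and given at 1, 50 or 100 µM for 24 h. Cells were washed in HEPES-buffered medium (pH 7.4) and then given MTT 0.5 mg mL⁻¹ for 45 min at 37 °C. Formazan was dissolved in DMSO and read at 570 nm. Viability is % of control; three independent measurements.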

[21] = Antiproliferative activity against human skin fibroblast assessed as cell viability at 100 uM by MTT assay; type: cell-based; settings: human skin fibroblasts, read-out: Activity; in short: as §6
[22] = Antiproliferative activity against human RPMI cells assessed as cell viability at 1 uM by MTT assay; type: functional; settings: read-out: Activity; in short: as §5
[23] = Antiproliferative activity against human RPMI cells assessed as cell viability at 50 uM by MTT assay; type: functional; settings: read-out: Activity; in short: as §5
[24] = Antiproliferative activity against human RPMI cells assessed as cell viability at 100 uM by MTT assay; type: functional; settings: read-out: Activity; in short: as §5
HeLa [25] = test: Antiproliferative activity against human HeLa cells assessed as cell viability at 1 uM by MTT assay; type: functional; settings: read-out: Activity; in short: as §5
HeLa [26] = test: Antiproliferative activity against human HeLa cells assessed as cell viability at 50 uM by MTT assay; type: functional; settings: read-out: Activity; in short: as §5
HeLa [27] = test: Antiproliferative activity against human HeLa cells assessed as cell viability at 100 uM by MTT assay; type: functional; settings: read-out: Activity; in short: as §5

## Cc1cc(Cl)ccc1OCc1nnc2n1CCN2c1ccccc1
[1]
  logKw: 1.17
LS180 [2]
  Activity: Active
LS180 [3]
  Activity: Active
T47D [4]
  Activity: Active
Vero
  Activity: Active
SiHa [5]
  Activity: Active
T47D [6]
  Activity: Active
[7]
  logKw: 1.36
[8]
  logKw: 1.62
[9]
  inhibition at 29.3 µM: 4%
[10]
  inhibition at 146.7 µM: 8%
[11]
  inhibition at 29.3 µM: 20%
[12]
  inhibition at 146.7 µM: 20%
[13]
  inhibition of growth at 29.3 µM: 35%
[14]
  inhibition of growth at 146.7 µM: 39%
SiHa [15]
  inhibition of growth at 29.3 µM: 30%
SiHa [16]
  inhibition of growth at 146.7 µM: 30%
T47D [17]
  inhibition of growth at 29.3 µM: 25%
T47D [18]
  inhibition of growth at 146.7 µM: 40%
[19]
  viability at 1 µM: 79.2%
[20]
  viability at 50 µM: 76.8%
[21]
  viability at 100 µM: 72.5%
[22]
  viability at 1 µM: 112%
[23]
  viability at 50 µM: 114%
[24]
  viability at 100 µM: 108%
HeLa [25]
  viability at 1 µM: 65.6%
HeLa [26]
  viability at 50 µM: 75.1%
HeLa [27]
  viability at 100 µM: 75.9%
